H69AR growth 86K: blocks growth of human H69AR lung tumor cells. H69AR lung tumor viability, ATP luminescence, 72 h; stronger effect = lower value. viability, % at 10 µM. 6% of 85,000 active. AID 598;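 active = viability at or below 40%; inactive = viability above 40%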;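 also: multidrug resistant small cell line overexpressing MRP-1 efflux transporter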
ERa SRC1 inh: blocks coactivator binding to human estrogen receptor alpha | P03372 | TR-FRET ER-alpha LBD / SRC-1 peptide, estradiol-bound | inhibition, % at 25.6 µM | 1.7% of 86,000 active | AID 629; in the data active = inhibition above about 50%
HUVEC prolif 384: blocks proliferation of human endothelial cells. HUVEC proliferation, CellTiter-Glo luminescence, 72 h; stronger effect = lower value. viability, % at 10 µM (by protocol). 1.1% of 86,000 active;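 active = viability at or below 30%; inactive = viability above 30%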
ERa coact pot: enhances coactivator binding to human estrogen receptor alpha | P03372 | TR-FRET ERalpha-LBD/SRC-Cy5 coactivator binding, 2 h; 100 = basal binding, no effect | coactivator binding (% of control), % at 25.6 µM | 1.3% of 86,000 active; in the data active = activity above about 200%;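 also: binding measured in presence of low estradiol as agonist stimulus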
Lung fibro prol: blocks proliferation of human lung fibroblasts; viability, % at 10 µM; LL 47 human lung fibroblast viability, ATP luminescence; stronger effect = lower value; 1.1% of 85,000 active;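 active = viability at or below 50% in the single dose screen; inactive = viability above 50%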;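 also: compound exposure lasted 72 h before the ATP readout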
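Test system: LL 47 human lung fibroblasts; Quantity: 1,150 cells/well; Buffer or medium: IMEM plus 15% FBS; Dosing: tenfold compound dosing solution, DMSO at 0.1%; Timing: overnight cell rest, 72 h compound treatment at 37 °C; Detection: ATP-based CellTiter-Glo luminescent readout; Read-out basis: viability percentage against median untreated-cell control; Controls: cell-only wells, no compound.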
ERb coact inh: ER-beta (human) coactivator binding inhibition; inhibition, % at 25.6 µM; Q92731; 1.3% of 86,000 active; TR-FRET ER-beta LBD / SRC1-Cy5 peptide binding; receptor agonist-loaded with 1 µM estradiol;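 active = compounds whose percent inhibition of the receptor-coactivator binding signal exceeds about 50% in the single-dose screen, limit read from the data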
Target sequence (Q92731 whole entry, looked up, the tested form may be a part): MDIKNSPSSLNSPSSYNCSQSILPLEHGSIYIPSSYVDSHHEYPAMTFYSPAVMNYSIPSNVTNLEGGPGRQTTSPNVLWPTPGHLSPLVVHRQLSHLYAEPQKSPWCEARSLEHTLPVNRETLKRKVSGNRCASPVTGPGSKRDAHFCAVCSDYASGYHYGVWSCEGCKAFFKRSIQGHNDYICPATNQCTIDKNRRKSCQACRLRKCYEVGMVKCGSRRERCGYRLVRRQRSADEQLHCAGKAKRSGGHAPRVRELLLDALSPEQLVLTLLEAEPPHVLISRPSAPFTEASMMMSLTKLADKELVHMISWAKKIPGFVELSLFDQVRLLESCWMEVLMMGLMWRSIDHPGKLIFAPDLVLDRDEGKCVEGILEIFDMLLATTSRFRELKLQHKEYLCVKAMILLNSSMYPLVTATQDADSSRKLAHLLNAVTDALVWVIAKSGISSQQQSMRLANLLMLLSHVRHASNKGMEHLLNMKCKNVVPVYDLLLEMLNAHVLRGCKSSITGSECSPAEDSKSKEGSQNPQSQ
Large screens that a line does not name were inactive; [ ] = another dose, or the depositor's remark. Sampled rows, rich in hits. Any-hit rate of the full collection: about 9.2%.

COC(CNC(=O)C1CC(=O)N(CCc2ccccc2)C1)OC (configuration not stated)	none
COCCn1c(SCC(=O)Nc2ccc(NC(=O)c3ccco3)c(OC)c2)nc2ccccc2c1=O	H69AR growth 86K 31.4
Cc1cccc(CS(=O)(=O)c2nnc([C@H](Cc3ccccc3)NC(=O)OC(C)(C)C)o2)c1	H69AR growth 86K 0.5
CCCCn1c(SCC(=O)Nc2cc(NC(=O)c3ccco3)ccc2C)nc2ccccc2c1=O	H69AR growth 86K 6.8, ERa SRC1 inh 74.9[fluorescence artefact?], ERb coact inh 57.5[fluorescence artefact?]
Cc1ccc(N2C(=O)N(CC(=O)N3CCCc4ccccc43)C(=O)C2C)cc1 (configuration not stated)	none
O=S(=O)(Nc1nc(CN2CCOCC2)nc2sc3c(c12)CCCC3)c1cc(F)ccc1F	none
Cc1ccc(/C=C2/SC(=S)N(CC(=O)Nc3ncc(Cc4ccc(C)cc4)s3)C2=O)cc1	H69AR growth 86K 4.0
CCn1nc(C)c(NS(=O)(=O)c2ccccc2)c1C	none
COc1cc(NC(=O)c2cc3c(=O)n(C)c4ccccc4c3n2C)cc(OC)c1OC	ERa coact pot 330.2
CCc1ccc2[nH]c(=O)c(C(c3nnnn3CCOC)N3CCN(c4ccccc4)CC3)cc2c1 (configuration not stated)	none
O=C(CSCc1ccccc1)Nc1ccc(Cl)cn1	none
COC(=O)c1ccc2c(=O)sc(N3CCC(C(N)=O)CC3)nc2c1	none
CCc1nc(N)nc(N)c1-c1ccc(Cl)cc1	ERa coact pot 246
Oc1ccc(Cl)cc1-c1cc(-c2ccco2)[nH]n1	none
Cn1c(=NC(=O)CCl)sc2ccccc21	H69AR growth 86K 1.4, Lung fibro prol 2.4
Cc1ccc(Cl)cc1N1CCN(S(=O)(=O)c2cnc[nH]2)CC1	none
COc1ccc(OC)c(C(O)c2coc3ccc(O)c(CN4CCOCC4)c23)c1 (configuration not stated)	none
COc1ccc2c(Cl)c(C(=O)NCCCn3ccnc3)sc2c1Cl	ERa coact pot 276.4
CCCCN(CC)S(=O)(=O)c1ccc(C(=O)Nc2nnc(-c3cccs3)o2)cc1	H69AR growth 86K 35, HUVEC prolif 384 5.0
CCN(CC)C(=O)Oc1ccc(NC(C)=O)cc1	none
Cc1cc(C)n(-c2nc3c(c(=O)[nH]c(=O)n3C)n2CC(O)COc2ccc(Cl)cc2Cl)n1 (configuration not stated)	H69AR growth 86K 13
CC1=C(C#N)C(C(F)(F)F)(C(F)(F)F)N=C(c2ccco2)N1	none
Cc1ccc(-c2noc(-c3cccs3)n2)cc1	H69AR growth 86K 40
COc1ccc(CNCc2cc3c(C(C)(C)C)nn(-c4ccccc4)c3[nH]c2=O)cc1	H69AR growth 86K 24.1
c1ccc(Cn2nnc3c(NCc4ccc5c(c4)OCO5)nc(C4CC4)nc32)cc1	ERa SRC1 inh 79[fluorescence artefact?]
C/C(=C\c1ccccc1)C(=O)Nc1cc(C)on1	none
CCCn1c(N2CCN(S(=O)(=O)Cc3ccccc3)CC2)nc2ccccc21	H69AR growth 86K 39
Cc1cc(C)nc(NC(=O)CSc2nnnn2-c2ccccc2)n1	none
COc1ccc2c(c1)C1(Nc3ccccc3-c3nc4ccccc4n31)C(=O)N2 (configuration not stated)	none
O=C(c1ccc(Cl)cc1)c1ccc(CN2C(=O)c3ccccc3C2=O)o1	none
CCN=c1sc(C(=O)NCCc2ccccc2)cc(=O)n1CC	H69AR growth 86K 9.9
Cc1cc(C)nc(-n2nc(C)cc2NC(=O)CN2CCC(C)CC2)n1	H69AR growth 86K 9.5
COc1ccc(OCc2nnc3n2N=C(c2ccc(OC)cc2)CS3)cc1	H69AR growth 86K 30
CCC(c1nnnn1Cc1ccccc1)N(Cc1ccco1)Cc1cc2cc(OC)ccc2[nH]c1=O (configuration not stated)	H69AR growth 86K 16.2
Cc1ccc(-c2cc(C(=O)NC3=NCCS3)c3cc(Br)ccc3n2)o1	ERa SRC1 inh 52[fluorescence artefact?], ERa coact pot 281[fluorescence artefact?]
N#CCSc1ncnc2sc3c(c12)CCC3	none
COC(=O)c1cn(NC(=O)c2cc(OC)c(OC)c(OC)c2)c(=O)c2ccccc12	H69AR growth 86K 19, ERa SRC1 inh 58[fluorescence artefact?], HUVEC prolif 384 20, Lung fibro prol 49
CNc1nc(-c2ccccc2)nc(-c2ccccc2)c1C#N	none
